Laboratory results as given in PMC6593619 (Clinical Pharmacology and Therapeutics, 2019).
Like-named read-outs stand apart in the source and are kept apart here.

How the values were obtained:
[1] = format: in vivo, human; conditions: for Relative difference in Cmax C vs. A (95% CI): esomeprazole 3 hours prior vs regorafenib alone; for Relative difference in Cmax B vs. A (95% CI): esomeprazole concomitant vs regorafenib alone; for Cmax (geomean (CV)) / Tmax: plasma; for Cmax (geomean (CV)): CV in %; for Tmax: human, oral, Tmax (median (IQR))
Outline: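 mCRC or GIST patients: regorafenib 120 or 160 mg daily, 14-day loading, 5 days alone or with esomeprazole 40 mg daily (concomitant or 3 h prior); sequence A-B-C or C-B-A. Plasma predose to 24 h on days 21, 49, 77; UPLC-MS/MS. Log Cmax: mixed model (treatment, sequence, phase fixed; subject random), geometric-mean ratio, Bonferroni 97.5% CI. Tmax: Wilcoxon signed rank.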

[2] = Toxicity; format: in vivo, human; conditions: whole study period
Outline: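 Incidence of toxicity tallied per phase in patients on regorafenib 120 or 160 mg daily, alone or with esomeprazole 40 mg daily; only toxicity new or worsened relative to baseline counted.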

[3] = cited from earlier work
[4] = compared with other TKIs, despite solid dispersion formulation; cited from earlier work
[5] = after oral administration; cited from earlier work
[6] = mCRC, unselected group, third or fourth line; cited from earlier work
[7] = erlotinib combined with omeprazole; cited from earlier work
[8] = phase A: regorafenib alone, 120 mg at steady state
[9] = phase A: regorafenib alone, 120 mg once daily at steady state
[10] = phase B: regorafenib + esomeprazole 40 mg concomitant
[11] = phase B: regorafenib + esomeprazole concomitant
[12] = phase C: regorafenib + esomeprazole 40 mg 3 hours prior
[13] = phase C: regorafenib + esomeprazole 3 hours prior

Relative difference in Cmax C vs. A (95% CI) [1]	Relative difference in Cmax B vs. A (95% CI) [1]	Tmax (median (IQR)) [1, 8]	Cmax (geomean (CV)) [1, 9]	Cmax (geomean (CV)) [1, 10]	Tmax (median (IQR)) [1, 11]	Cmax (geomean (CV)) [1, 12]	Tmax (median (IQR)) [1, 13]	Structure (SMILES)	further results
−9.3% (−38.1 to 32.9%)	−11.0% (−38.7 to 29.1%)	3.3 (2.0–6.0) hours	2.9 (72.0) μg/mL	2.6 (60.9) μg/mL	2.6 (2.1–3.5) hours	2.6 (44.2) μg/mL	3.5 (2.5–6.0) hours	CNC(=O)c1cc(Oc2ccc(NC(=O)Nc3ccc(Cl)c(C(F)(F)F)c3)c(F)c2)cc[n+]1[O-] [M‐2]	–
−9.1% (−43.2 to 45.5%)	−10.4% (−34.6 to 22.8%)	2.6 (1.5–4.0) hours	1.6 (118.8) μg/mL	1.4 (132.4) μg/mL	2.3 (1.5–8.0) hours	1.4 (107.6) μg/mL	3.5 (2.5–6.0) hours	NC(=O)c1cc(Oc2ccc(NC(=O)Nc3ccc(Cl)c(C(F)(F)F)c3)c(F)c2)cc[n+]1[O-] [M‐5]	–
–	–	–	–	–	–	–	–	C#Cc1cccc(Nc2ncnc3cc(OCCOC)c(OCCOC)cc23)c1 [erlotinib]	Decrease in systemic exposure [7]: 46%

Structure (SMILES)	Relative difference in Cmax C vs. A (95% CI) [1]	Relative difference in Cmax B vs. A (95% CI) [1]	Tmax (median (IQR)) [1, 8]	Cmax (geomean (CV)) [1, 9]	Cmax (geomean (CV)) [1, 10]	Tmax (median (IQR)) [1, 11]	Cmax (geomean (CV)) [1, 12]	Tmax (median (IQR)) [1, 13]	further results
CNC(=O)c1cc(Oc2ccc(NC(=O)Nc3ccc(Cl)c(C(F)(F)F)c3)c(F)c2)ccn1 [Regorafenib, 4‐[4‐({[4‐chloro‐3‐(trifluoromethyl)phenyl]carbamoyl}amino)‐3‐fluorophenoxy]‐N‐methylpyridine‐2‐carboxamide]	−12.1% (−32.0 to 13.8%)	−16.5% (−34.9 to 7.0%)	–	–	–	–	–	–	Pharmacokinetic interaction with esomeprazole ([1]; esomeprazole concomitant or 3 hours prior): did not reveal a significant pharmacokinetic interaction; Tmax ([1]; 120 mg, phase A: regorafenib alone, 120 mg at steady state): 2.5 h; Tmax [1, 11]: 2.5 h; Tmax [1, 13]: 3 h; Incidence of anorexia ≥ grade 3 [2]: 14%; Incidence of hand/foot skin reaction ≥ grade 3 [2]: 14%; Incidence of hypertension ≥ grade 3 [2]: 64%; Incidence of anorexia ([2]; all grades): 71%; Incidence of fatigue ([2]; all grades): 71%; Incidence of hand/foot skin reaction ([2]; all grades): 64%; Incidence of hypertension ([2]; all grades): 71%; Incidence of stomatitis ([2]; all grades): 57%; Incidence of hoarseness ([2]; all grades, 14 patients): 79%; Basic predicted pKa [3]: around 2; Solubility [4]: low solubility; Time of maximum concentration (Tmax) [5]: 3 to 4 h; Median overall survival increase compared with placebo [6]: 1.4 months
